In paper PMC6310869 (CPT: Pharmacometrics & Systems Pharmacology, 2018):
“Also recorded” adds a separate entry of the source.

How the values were obtained:
CYP2D6 [1] = biological target: T1, CYP2D6 (Homo sapiens, UniProt P10635); conditions: ref Simcyp; cited from earlier work
CYP2D6 [2] = biological target: T1, CYP2D6; experiment: In vitro time-dependent inhibition of CYP2D6; format: in vitro ADME; conditions: in vitro data
[3] = logP by shaking octanol/water, HPLC quantification; format: physicochemical
Procedure, shortened: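 Shake-flask method: octanol-saturated water holding test compound (~26 mg/mL) was shaken with an equal volume of water-saturated octanol for 1 hour at 23°C. Compound quantified by HPLC in each separated phase.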

[4] = Plasma protein binding in fresh human plasma by ultrafiltration; format: in vitro ADME
Procedure, shortened: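 Fresh human plasma spiked with test compound at 5, 10 and 75 μg/mL and incubated 0.5 hours at 37°C. Ultrafiltration followed by LC-MS/MS of both the ultrafiltrate and the originally spiked plasma.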

CYP3A4/5 [5] = experiment: Direct inhibition; format: in vitro ADME; conditions: human, pooled human liver microsomes, probe midazolam (1'-hydroxylation)
[6] = Clinical pharmacokinetics, phase I study in patients with solid tumors; format: in vivo; conditions: human, plasma, iv
CYP3A4 mRNA = experiment: Induction in primary cultures of cryopreserved human hepatocytes; format: cell-based; conditions: 1 μM, once daily for 3 days, 3 donors
Procedure, shortened: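 Primary cultures of cryopreserved human hepatocytes, 3 white donors as independent evaluations. Dosed once daily for 3 days with test compound (1, 2.5, 10 μM), vehicle, 25 μM flumazenil (negative control) or 20 μM rifampicin (positive control). Cells lysed and total RNA harvested; CYP3A4 mRNA quantified by RT-PCR.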

CYP2B6 = biological target: T2, CYP2B6 (Homo sapiens, UniProt P20813); format: in vitro ADME; conditions: pooled human liver microsomes, probe efavirenz (8-hydroxylation)
T2 sequence (P20813 1-491): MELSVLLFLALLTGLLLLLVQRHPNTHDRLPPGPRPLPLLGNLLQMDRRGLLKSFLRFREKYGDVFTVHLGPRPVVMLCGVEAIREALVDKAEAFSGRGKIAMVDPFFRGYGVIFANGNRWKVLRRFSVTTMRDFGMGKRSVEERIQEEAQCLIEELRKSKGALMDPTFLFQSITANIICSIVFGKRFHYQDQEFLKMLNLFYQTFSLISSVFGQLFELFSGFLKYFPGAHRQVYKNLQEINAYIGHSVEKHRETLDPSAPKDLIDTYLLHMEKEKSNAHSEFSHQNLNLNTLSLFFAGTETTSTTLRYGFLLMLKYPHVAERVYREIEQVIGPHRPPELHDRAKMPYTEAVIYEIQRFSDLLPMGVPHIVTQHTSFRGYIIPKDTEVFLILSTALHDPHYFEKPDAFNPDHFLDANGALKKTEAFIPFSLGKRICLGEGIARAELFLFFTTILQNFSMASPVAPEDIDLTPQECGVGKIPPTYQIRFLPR

CYP2D6 [7] = biological target: T1, CYP2D6; experiment: Direct inhibition; format: in vitro ADME
CYP3A4/5 [8] = format: in vitro ADME; conditions: human, pooled human liver microsomes, probe midazolam (1'-hydroxylation)
human hepatocytes = experiment: Cell integrity of hepatocyte cultures; format: cell-based; conditions: for Lactate dehydrogenase release: 3 days
Procedure, shortened: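 Cryopreserved primary human hepatocytes from 3 white donors, dosed once daily for 3 days with test compound (1, 2.5, 10 μM), vehicle, 25 μM flumazenil (negative control) or 20 μM rifampicin (positive control). Cell integrity judged by lactate dehydrogenase release into the culture medium and by microscopic review of morphology and confluency.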

[9] = patients; cited from earlier work
CYP3A = conditions: cited from earlier work
CYP3A4 = conditions: ref Simcyp; cited from earlier work

T1 sequence (P10635 whole entry): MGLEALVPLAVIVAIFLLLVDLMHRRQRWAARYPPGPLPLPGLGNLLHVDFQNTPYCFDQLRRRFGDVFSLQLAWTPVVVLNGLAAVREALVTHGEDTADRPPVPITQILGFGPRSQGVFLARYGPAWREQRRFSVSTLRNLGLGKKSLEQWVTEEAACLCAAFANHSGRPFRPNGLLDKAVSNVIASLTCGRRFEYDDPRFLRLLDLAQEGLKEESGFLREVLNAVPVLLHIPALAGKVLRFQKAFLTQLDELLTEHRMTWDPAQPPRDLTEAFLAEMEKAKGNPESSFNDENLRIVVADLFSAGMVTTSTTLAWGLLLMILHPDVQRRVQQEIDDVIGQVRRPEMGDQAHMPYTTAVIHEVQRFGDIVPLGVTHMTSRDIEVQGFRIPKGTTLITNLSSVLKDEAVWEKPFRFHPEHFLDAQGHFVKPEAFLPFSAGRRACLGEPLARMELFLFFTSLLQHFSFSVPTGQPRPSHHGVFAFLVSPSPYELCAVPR

## COc1ccc2c(c1)[C@]13CCCC[C@@H]1[C@H](C2)N(C)CC3 [Dextromethorphan]
CYP2D6 [1]
  fmCYP (fraction of substrate metabolized by CYP): 0.72

## Cn1c(COP(=O)(NCCBr)NCCBr)cnc1[N+](=O)[O-] [Evofosfamide, [1‐methyl‐2‐nitro‐1H‐imidazole‐5‐yl] methyl N, N’‐bis [2‐bromoethyl] diamidophosphate]
CYP2D6 [2]
  Time-dependent inhibition of CYP2D6: not time‐dependent
[3]
  logP at 1 hour: 0.92
[4]
  fraction unbound at 0.5 h: 0.455
CYP3A4/5 [5]
  Ki at 5 min: 141 µM
[6]
  Vd: 0.43 L/kg
  clearance: 1060 mL/min
CYP3A4 mRNA
  Effect on CYP3A4 mRNA: no increase; also recorded: No induction
CYP2B6
  KI (inactivation): 3200 µM
  kinact: 0.000533 s⁻¹
CYP2D6 [7]
  Ki: 85.3 µM
CYP3A4/5 [8]
  KI (inactivation): 370 µM
  kinact: 0.000417 s⁻¹
Human hepatocytes; 1 μM, day 3, some signs of toxicity in third preparation
  Microscopic evaluation of toxicity: no signs of toxicity in two of the three donor cells
Human hepatocytes; 10 μM, versus control incubations
  Lactate dehydrogenase release: higher
Human hepatocytes; 1 and 2.5 μM
  Lactate dehydrogenase release: comparable to control incubations
Human hepatocytes; 2.5 and 10 μM
  Microscopic evaluation of toxicity: Toxicity was observed in all donor cells
[9]
  Elimination half-life: 48.6 min

## Cc1ncc2n1-c1ccc(Cl)cc1C(c1ccccc1F)=NC2 [Midazolam]
CYP3A
  Fraction escaping gut metabolism in the absence of inhibitor (fG): 0.57
CYP3A4
  fmCYP (fraction of substrate metabolized by CYP): 0.96
